In ChEMBL document CHEMBL4004801, “Bioactive Constituents from the Termite Nest-Derived Medicinal Fungus Xylaria nigripes” (J Nat Prod, 2017):

What was measured:
BV-2 [1] = assay: Inhibition of LPS-induced COX-2 expression in mouse BV2 cells pretreated for 15 mins followed by LPS-stimulation after 24 hrs by western blot analysis; format: functional, cell-based
Outline: (§1)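 Western blot in BV-2 microglia after serum-free conditioning for 24 h. Compound given at 2, 5, 10 and 20 μM, then LPS 150 ng/mL for 24 h. iNOS and COX-2 detected by ECL and expressed relative to control. IC50 calculated from the concentration–response data.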

BV-2 [2] = assay: Inhibition of LPS-induced iNOS expression in mouse BV2 cells pretreated for 15 mins followed by LPS-stimulation after 24 hrs by western blot analysis; format: functional, cell-based; outline: as §1
BV-2 [3] = assay: Inhibition of LPS-induced iNOS expression in mouse BV2 cells at 20 uM pretreated for 15 mins followed by LPS-stimulation after 24 hrs by western blot analysis relative to control; format: functional
Outline: (§2)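 BV-2 cells at 80% confluence, serum-free medium for 24 h. Cells given DMSO or compound, then LPS 150 ng/mL for 24 h. Lysate supernatants run on SDS-PAGE, blotted to PVDF, probed with anti-COX-2 or anti-iNOS and HRP secondary, detected by ECL. Protein levels expressed as fold of control. Mean ± SD of three experiments.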

BV-2 [4] = assay: Inhibition of LPS-induced nitric oxide production in mouse BV2 cells pretreated for 30 mins followed by LPS-stimulation after 24 hrs by Griess assay; format: functional, cell-based
Outline: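 BV2 cells seeded at 5 × 10^5 per well for 16 h, then moved to phenol red-free DMEM. Cells pretreated 30 min with vehicle or compound (2, 10, 20, 40 μM), then given LPS 150 ng/mL for 24 h. Supernatant nitrate reduced with nitrate reductase and cofactors for 1 h at RT in the dark. Griess A and B added for 20 min, then A550 read. Nitrite obtained by regression against NaNO2 standards, and IC50 derived. Curcumin used as positive control.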

BV-2 [5] = assay: Inhibition of LPS-induced COX-2 expression in mouse BV2 cells at 20 uM pretreated for 15 mins followed by LPS-stimulation after 24 hrs by western blot analysis relative to control; format: functional; outline: as §2
[6] = Cytotoxicity against mouse BV2 cells assessed as cell viability at 20 uM after 24 hrs by MTT assay relative to control; format: cell-based, BV-2; conditions: read-out: Activity
Outline: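 BV-2 cells grown in DMEM with 10% heat-inactivated FBS at 37 °C under 5% CO2. Medium switched to 0.5% FBS at 85% confluence before treatment. Viability measured after 24 h compound exposure by colorimetric MTT reduction. Mean ± SD of three individual experiments.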

C=C(C)[C@@H]1Cc2cc(CO)ccc2O1
IC50 (BV-2 [1]): 12.7 µM | inhibition (BV-2 [1]): Dose-dependent effect | IC50 (BV-2 [2]): 11.6 µM | inhibition (BV-2 [2]): Dose-dependent effect | fold change (FC) (BV-2 [3]): 1.9 | IC50 (BV-2 [4]): 33.8 µM | fold change (FC) (BV-2 [5]): 2.4 | viability at 24 h, 20 µM [6]: 85.9%

CC1=C2[C@@H](C=C3CCC[C@H](C)[C@@]3(C)[C@H]2O)OC1=O
fold change (FC) (BV-2 [3]): 3.2 | fold change (FC) (BV-2 [5]): 6.4 | viability at 24 h, 20 µM [6]: 90.2%

CCCCCc1cccc(O)c1CO
fold change (FC) (BV-2 [3]): 3.4 | fold change (FC) (BV-2 [5]): 5.6

CC1=C2[C@@H](C=C3C=CC[C@H](C)[C@@]3(C)[C@H]2O)OC1=O
fold change (FC) (BV-2 [3]): 4.5 | fold change (FC) (BV-2 [5]): 4.9 | viability at 24 h, 20 µM [6]: 79.3%

O=C1C[C@H](O)Cc2cc(O)cc(O)c21
fold change (FC) (BV-2 [3]): 2.9 | fold change (FC) (BV-2 [5]): 4.9

C=C1CO[C@@H]2C=C3CCC[C@H](C)[C@@]3(C)C[C@@]12O
IC50 (BV-2 [1]): 16.6 µM | inhibition (BV-2 [1]): Dose-dependent effect | IC50 (BV-2 [2]): 8.1 µM | inhibition (BV-2 [2]): Dose-dependent effect | fold change (FC) (BV-2 [3]): 1.8 | IC50 (BV-2 [4]): 21.7 µM | inhibition (BV-2 [4]): Dose-dependent effect | fold change (FC) (BV-2 [5]): 2.1 | viability at 24 h, 20 µM [6]: 87.7%

C=C(C=O)[C@@H]1C[C@@]2(C)C(=C[C@H]1O)CCC[C@@H]2C
viability at 24 h, 20 µM [6]: 44.6%

CCCCC1OC(=O)c2c(O)cccc21 (configuration not stated)
fold change (FC) (BV-2 [3]): 4.3 | fold change (FC) (BV-2 [5]): 6.5

COc1cc(/C=C/C(=O)CC(=O)/C=C/c2ccc(O)c(OC)c2)ccc1O [CURCUMIN]
IC50 (BV-2 [4]): 4.5 µM

C=C(CO)C1=C[C@@]2(C)C(=CC1=O)CCC[C@@H]2C
fold change (FC) (BV-2 [3]): 3.6 | fold change (FC) (BV-2 [5]): 3.7 | viability at 24 h, 20 µM [6]: 73.8%

C=C(C=O)[C@@H]1C[C@@]2(C)C(=CC1=O)CCC[C@@H]2C
viability at 24 h, 20 µM [6]: 46.1%

C=C(C)[C@@H]1Cc2cc(C=O)ccc2O1
fold change (FC) (BV-2 [3]): 3 | fold change (FC) (BV-2 [5]): 4.2
